Source: ChEMBL document CHEMBL4043311, “Developing Equipotent Teixobactin Analogues against Drug-Resistant Bacteria and Discovering a Hydrophobic Interaction between Lipid II and Teixobactin” (J Med Chem, 2018)
pKd: −log10 of the molar value. Values after ≈ are worked out from the molar mass of the structure shown. Active and inactive are the calls of the source. No cut-off for these calls is given here.

Columns and labels:
[1] = Binding affinity to undecaprenyl-phosphate at 1 to 4 nmol after 30 mins by TLC method
Method in brief: (§1)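 Lipid II or C55-P (1 nmol) incubated with 1, 2, 3 or 4 nmol compound in 50 mM Tris/HCl pH 7.5, 30 min at rt. Extracted twice with pyridinium acetate (6 M, pH 4.2)/butanol (1:2), then washed with butanol-saturated water. Organic phase run on silica TLC in chloroform/methanol/water/ammonia (88:48:10:1) and stained with phosphomolybdic acid; loss of lipid band scored. Done twice.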

[2] = Binding affinity to Bacillus subtilis UDP-MurNAc-L-Ala-gamma-DGlu-meso-Dap-D-Ala-D-Ala by ITC method
Method in brief: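 Park's nucleotide was isolated from Bacillus subtilis. ITC run at 25 °C in DMSO:H2O (85:15). The lipid II analogue (0.375 mM) was titrated into 0.025 mM test compound.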

Staphylococcus aureus [3] = test: Antibacterial activity against methicillin-sensitive Staphylococcus aureus TH 4806 after 20 hrs by broth microdilution method; format: functional; conditions: TH 4806, 20 h
Method in brief: (§2)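 Broth microdilution per CLSI in cation-adjusted Mueller-Hinton broth with 0.002% polysorbate 80. Analogues were made up as 10 mg/mL DMSO stocks, then diluted in MHB. Inoculum approx. 5×10^5 cells/mL. Incubated 20 h at 37°C; MIC taken as the lowest concentration with no visible growth. Run three times.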

Enterococcus faecalis = test: Antibacterial activity against […] Enterococcus faecalis ATCC 29212 after 20 hrs by broth microdilution method; format: functional; conditions: ATCC 29212, 20 h; method in brief: as §2
Staphylococcus aureus [4] = test: Antibacterial activity against Staphylococcus aureus ATCC 29213 at undecaprenyl-phosphate/test compound molar ratio 0.5 to 2 preincubated with undecaprenyl-phosphate for 30 mins followed by bacterial inoculation measured after overnight incubation; format: functional
Method in brief: (§3)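 Test agent at 4x or 8x its broth MIC mixed with lipid II or C55-P (2x or 0.5x molar excess over compound) in MHII broth with 0.05% tween-80, 30 min at rt; exponential S. aureus ATCC 29213 then added to final OD600 0.001. Overnight at 37 °C; growth judged by eye and plate-reader absorbance. Run two or three times.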

Streptococcus pneumoniae [5] = test: Antibacterial activity against Streptococcus pneumoniae D39 infected in C57BL/6J mouse at 1 x 10^4 cfu/mouse assessed as mouse survival rate at 1 to 5 mg/kg, iv administered 1 hr post infection measured after 48 hrs relative to control; format: functional
Method in brief: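 C57BL/6J female mice, 6-8 weeks, infected i.p. with 0.2 mL S. pneumoniae D39 suspension (1×10^4 c.f.u. per mouse), an inoculum giving at least 90% mortality within 48 h; 6 per group. Single i.v. dose 1 h post-infection at 5, 2 or 1 mg per kg in PBS:Cremophor-EL:DMSO (94:5:1); vehicle and vancomycin (5 mg per kg) controls. Survival scored at 48 h; log-rank test.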

Streptococcus pneumoniae [6] = test: Antibacterial activity against Streptococcus pneumoniae D39 after 20 hrs by broth microdilution method; format: functional; conditions: D39, 20 h
Method in brief: (§4)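 CLSI broth microdilution in cation-adjusted Mueller-Hinton broth with 3% lysed horse blood for streptococci and 0.002% polysorbate 80. Compounds taken from 10 mg/mL DMSO stocks and diluted in broth. Inoculum about 5×10^5 cells/mL. After 20 h at 37 °C, MIC read as lowest concentration with no visible growth. Done three times.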

[7] = Binding affinity to lipid 2 at 4 nmol after 30 mins by TLC method; method in brief: as §1
Staphylococcus aureus [8] = test: Antibacterial activity against methicillin-resistant Staphylococcus aureus BAA-1695 after 20 hrs by broth microdilution method; format: functional; conditions: BAA-1695, 20 h; method in brief: as §2
Streptococcus pneumoniae [9] = test: Antibacterial activity against Streptococcus pneumoniae D39 infected in C57BL/6J mouse at 5 x 10^4 cfu/mouse assessed as reduction of bacterial burden in blood at 1 to 5 mg/kg, iv administered 1 hr post infection measured after 12 to 22 hrs relative to control; format: functional
Method in brief: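 Female C57BL/6J mice, 6-8 weeks, 4 per group, given 0.2 mL S. pneumoniae D39 i.p. (5×10^4 c.f.u. per mouse). At 1 h post-infection a single i.v. dose of 5 or 1 mg/kg was given in PBS:Cremophor-EL:DMSO (94:5:1). Vehicle and vancomycin 5 mg/kg groups were included. Blood c.f.u. counted at 12, 18 and 22 h.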

Staphylococcus aureus [10] = test: Antibacterial activity against Staphylococcus aureus ATCC 29213 at lipid 2/test compound molar ratio 2 preincubated with lipid 2 for 30 mins followed by bacterial inoculation measured after overnight incubation; format: functional; method in brief: as §3
Streptococcus pyogenes = test: Antibacterial activity against Streptococcus pyogenes ATCC 19615 after 20 hrs by broth microdilution method; format: functional; conditions: ATCC 19615, 20 h; method in brief: as §4
Staphylococcus aureus [11] = test: Antibacterial activity against Staphylococcus aureus ATCC 29213 at lipid 2/test compound molar ratio 0.5 preincubated with lipid 2 for 30 mins followed by bacterial inoculation measured after overnight incubation; format: functional; method in brief: as §3

CC[C@@H](C)[C@@H](NC(=O)[C@@H](CCC(N)=O)NC(=O)[C@H](CO)NC(=O)[C@@H](NC(=O)[C@H](N)Cc1ccc(-c2ccccc2)cc1)[C@@H](C)CC)C(=O)N[C@H](C(=O)N[C@@H](CO)C(=O)N[C@H]1C(=O)N[C@@H](C)C(=O)N[C@@H](CCCCN)C(=O)N[C@@H]([C@@H](C)CC)C(=O)O[C@H]1C)[C@@H](C)CC
Activity [1]: inactive | pKd [2]: 4.64 | MIC (Staphylococcus aureus [3]): 0.5 mg/L (≈ 0.391 µM) | MIC (Enterococcus faecalis): 0.5 mg/L (≈ 0.391 µM) | Activity (Staphylococcus aureus [4]): Active | Survival (Streptococcus pneumoniae [5]): 100% | MIC (Streptococcus pneumoniae [6]): < 0.032 mg/L | Activity [7]: inactive | MIC (Staphylococcus aureus [8]): 0.5 mg/L (≈ 0.391 µM) | Activity (Streptococcus pneumoniae [9]): 6 deltalog10CFU/ml | Activity (Staphylococcus aureus [10]): inactive | MIC (Streptococcus pyogenes): < 0.25 mg/L | Activity (Staphylococcus aureus [11]): Active
